Assay results as given in PMC2913404 (Neurobiology of disease, 2010).
Positions of bridges follow the written chain, without caps; N, C: chain ends. Residues, ends and D or L forms follow the SMILES beside them. *: point of attachment. Biotin = O=C1N[C@H]2[C@H](CS[C@H]2CCCCC(=O)*)N1

Columns and labels:
[1] = tested on: Aβ amyloid species in APPswePSEN1(A246E) cortex; assay: Aβ/APP immunoblot of soluble cortex fraction; format: in vivo, mouse; details: immunoblot (Fig 3G)
[2] = tested on: monovalent Aβ1–42 peptide; details: ref Kang et al., 2003; cited from earlier work
[3] = tested on: low molecular weight Aβ amyloid from COS7 cells transfected with APPswe; assay: Precipitation from APPswe-transfected COS7 lysates; format: binding, human; details: COS7 lysate 1mg; antibody 10µg or biotin-SDPM1 50µg (Fig 1I, S1A)
In short: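 COS7 cells grown in DMEM/10% FCS were transfected at 40% confluence with V5-tagged human APP695, wild type or Swedish. At 48 h cells were lysed in 1% NP40/0.1% SDS/deoxycholate/EDTA buffer with protease inhibitors, sonicated and cleared at 16000g. Lysate (1 mg) was incubated overnight at 4°C with antibody (10 µg) or biotinylated peptide (50 µg), the latter captured on streptavidin agarose. Precipitates were analysed by SDS-PAGE and Aβ immunoblot.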

[4] = tested on: Aβ1–42 peptide (amyloid aggregation); assay: Thioflavin T amyloid formation assay, Aβ1–42; format: biochemical; details: Aβ1–42 50µM + peptide 50µM, 5 hours, 37°C, n=3 (Fig 1C)
In short: (§1)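 Aβ1–40 or Aβ1–42 (50 µM) was mixed equimolar with peptide (50 µM) at 37°C until amyloid formation saturated: 5 days for Aβ1–40, 5 hours for Aβ1–42. Time courses set the read point. Thioflavin T was then added and read at 490 nm with excitation at 445 nm. Aβ alone served as positive control; peptide alone was read as background.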

[5] = tested on: fibrillar Aβ amyloid plaques in APPswePSEN1(A246E) mouse brain; assay: Amyloid plaque burden, number and area; format: in vivo
SDPM1 / SDPM2 peptide = assay: Serum antibody titer to SDPM1/SDPM2 after immunization; format: in vivo, mouse; details: for SDPM1-specific antibody titer (SDPM1 minus SDPM2 titer): average, SEM, n=7–12 animals (Fig 2A); for antibody titers to SDPM1 and SDPM2: young (5 to 12 months), end of experiment (S2A)
[6] = tested on: Aβ1–40 in APPswePSEN1(A246E) mouse brain; assay: Aβ1–40 brain peptide level; format: in vivo; details: with adjuvant
In short: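 Transgenic mice received monthly subcutaneous injections of biotinylated test peptide (100 µg) conjugated overnight at 4°C to 25 µg streptavidin in TBS, emulsified 1:1 with adjuvant. TiterMax Gold was used first, then Freund's incomplete. Schedules ran 5–12 months (8 injections) or 12–18 months (7). Mock controls got TBS plus adjuvant. Brain Aβ1–40 ELISA was read at 450 nm against peptide standard curves and reported as µg/g wet brain weight.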

[7] = tested on: APPswePSEN1(A246E) mouse brain; assay: Brain inflammation immunostaining; format: in vivo; details: young and old; for reduction of CD68 immunostaining: significant (Fig 5D); for GFAP staining signal: with adjuvant (Fig 5C); for Iba1 staining signal: with adjuvant (Fig 5E)
[8] = tested on: amyloid plaques in AD brain; details: ref Kang et al., 2003; cited from earlier work
[9] = Self-aggregation of SDPM1 by Thioflavin T; format: physicochemical; details: SDPM1 added alone, over time
[10] = tested on: Aβ1–42 in APPswePSEN1(A246E) mouse brain; assay: Aβ1–42 brain peptide level; format: in vivo; details: with adjuvant
[11] = tested on: Aβ1–40 peptide (amyloid aggregation); assay: Thioflavin T amyloid formation assay, Aβ1–40; format: biochemical; details: Aβ1–40 50µM + peptide 50µM, 5 days, 37°C, n=3 (Fig 1C)
In short: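 Aβ1–40 (50 µM; stored frozen in DMSO) was mixed with equimolar test peptide (50 µM) and incubated 5 days at 37°C until amyloid formation saturated. Thioflavin T was then added, and signal was read at 490 nm with excitation at 445 nm.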

Aβ1–42 peptide = assay: Amyloid trapping assay, SDS-PAGE and Aβ1–40/42 immunoblot; format: biochemical; details: SDS-PAGE/immunoblot after mixing with Aβ1–42 (Fig 1G, 1H)
In short: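 Aβ1–42 (50 µM) incubated with equimolar test peptide (50 µM) or 1:500 immune serum for 5 h at 37°C. A subset of mixtures was boiled in SDS with reducing agent and run on 10–20% Tris-tricine gels, then transferred to nitrocellulose. Blots were blocked in TBST/5% milk and probed with rabbit anti-Aβ1–40/42 at 1:10,000 in TBST/2.5% milk.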

[12] = tested on: monovalent Aβ1–40 peptide; details: ref Kang et al., 2003; cited from earlier work
APPswePSEN1(A246E) mice = assay: Morris water maze; format: in vivo, mouse
[13] = tested on: Aβ1–40/1–42 in APPswePSEN1(A246E) mouse brain; assay: Aβ1–40/1–42 immunostaining of brain; format: in vivo; details: for Aβ1–40/42 immunostaining signal, % of control: young, with adjuvant
In short: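 After monthly s.c. streptavidin-peptide conjugate immunization with adjuvant, brains were collected after PBS exsanguination and bisected, then snap-frozen or fixed overnight in 2% paraformaldehyde. Some sagittal sections were pretreated with 90% formic acid for 4 min. Sections were blocked 2 h in 10% goat serum, given rabbit anti-Aβ1–40/42 overnight at 4°C, then Cy3 secondary for 1 h. Eight to twelve sections 80 µm apart were imaged at 10X with a fixed threshold.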

Aβ amyloid = assay: Serum antibody titer to Aβ amyloid after immunization; format: in vivo, mouse; details: for Aβ amyloid antibody titer: young, significant vs Mock (Fig 2C)
[14] = tested on: Aβ amyloid (Aβ1–40 or Aβ1–42); assay: Thioflavin T amyloid formation assay, Aβ form not distinguished; format: biochemical; details: peptide 50µM + Aβ1–40 or Aβ1–42 50µM, 37°C, n=3 (Fig 1C)
In short: as §1

[15] = old, in most instances (Fig 3D–F)
[16] = young, in all instances, n=7–12 animals (Fig 3A–C)
[17] = young, soluble and insoluble, cortex, hippocampus (Fig 3A, B)

Q: For CC(C)C[C@@H]1NC(=O)[C@H](CCCNC(=N)N)NC(=O)[C@H](Cc2c[nH]c3ccccc23)NC(=O)[C@H](CCCNC(=N)N)NC(=O)CNC(=O)CNC(=O)[C@H](CCCCN)NC(=O)CNC(=O)[C@H](Cc2c[nH]c3ccccc23)NC(=O)[C@H](CC(=O)O)NC(=O)[C@@H](NC(=O)[C@H](CCC(=O)O)NC(=O)[C@H](C)NC(=O)CCCC[C@@H]2SC[C@@H]3NC(=O)N[C@@H]32)CSSC[C@@H](C(=O)NCC(=O)N2CCC[C@H]2C(=O)O)NC(=O)[C@H](C)NC(=O)[C@H](CCC(=O)O)NC(=O)[C@H]([C@@H](C)O)NC(=O)[C@H](CCCCN)NC(=O)CNC(=O)[C@H](CO)NC(=O)[C@H](C)NC(=O)CNC(=O)[C@@H]2CCCN2C(=O)[C@H](Cc2c[nH]c3ccccc23)NC1=O [SDPM1] (Biotin-AECDWGKGGRWRLWPGASGKTEACGP-OH; disulfide 3-24; C-terminus assumed), which “high and low MW Aβ amyloid species” value [1] is on record?
A: The value was “large reductions in both high and low MW Aβ amyloid species”.

Q: And the “binding to monovalent Aβ1–42 peptide” value [2]?
A: Its value is “does not bind monovalent Aβ1–40 or Aβ1–42 peptide”.

Q: And the “precipitation of low MW Aβ amyloid from APPswe cells” value [3]?
A: Its value is “tetramer Aβ amyloid precipitated from APPswe-transfected cells”.

Q: And the “inhibition of amyloid aggregation” value [4]?
A: The value was “over 60%”.

Q: And the “Thioflavin S staining of fibrillar amyloid (images)” value ([5]; hippocampus and cortex (Fig 2D, S3–4), similar with Congo Red (not shown))?
A: The value was “dramatically reduced”.

Q: And the “amyloid plaque burden, plaque number, plaque area, Thioflavin S staining” value ([5]; old, s.c. once a month with adjuvant, 12 to 18 months (Fig 2E–G, S2B))?
A: The value was “highly significant reductions in amyloid plaque burden, plaque number, plaque area, and Thioflavin S staining”.

Q: What about the “SDPM1-specific antibody titer (SDPM1 minus SDPM2 titer)” value (SDPM1 / SDPM2 peptide; old (12 to 18 months), with adjuvant) of the same molecule?
A: The value was 29 ± 6 µg/mL.

Q: And the predominant antibody subtype (SDPM1 / SDPM2 peptide; with adjuvant, young and old (Fig 2B))?
A: The predominant antibody subtype was “IgG1”.

Q: What about the “antibody titers to SDPM1 and SDPM2” value (SDPM1 / SDPM2 peptide; without adjuvant) of the same molecule?
A: The value was 2 to 15 µg/mL.

Q: What about the “antibody titers to SDPM1 and SDPM2 vs without adjuvant” value (SDPM1 / SDPM2 peptide; young, with adjuvant (S2A)) of the same molecule?
A: The value was “increased titers to SDPM1 and SDPM2”.

Q: And the “SDPM1 titers relative to SDPM2 titers” value (SDPM1 / SDPM2 peptide; young, without adjuvant (S2A))?
A: The value was “increased SDPM1 titers relative to SDPM2”.

Q: What about the “SDPM1-specific antibody titer (SDPM1 minus SDPM2 titer)” value (SDPM1 / SDPM2 peptide; young, without adjuvant) of the same molecule?
A: Its value is 5 ± 1 µg/mL.

Q: What about the “reduction in Aβ1–40 peptide level” value [6, 15] of the same molecule?
A: Its value is “greater than 50%”.

Q: And the “Aβ1–40 cerebellum level” value ([6]; young, cerebellum (Fig 3C))?
A: Its value is “significantly reduced”.

Q: What about the “reduction in Aβ1–40 peptide level” value [6, 16] of the same molecule?
A: The value was “greater than 50%”.

Q: And the “Aβ1–40 brain level, significance of reduction” value [6, 17]?
A: Its value is “significant reduction in both soluble and insoluble Aβ1–40 and Aβ1–42”.

Q: What about the “reduction of CD68 immunostaining” value ([7]; cortex, with adjuvant) of the same molecule?
A: Its value is ≥ 50%.

Q: What about the “reduction of CD68 immunostaining” value ([7]; hippocampus, with adjuvant) of the same molecule?
A: Its value is ≥ 50%.

Q: What about the GFAP staining signal [7] of the same molecule?
A: The GFAP staining signal was “no significant changes”.

Q: What about the Iba1 staining signal [7] of the same molecule?
A: Its Iba1 staining signal is “no significant changes”.

Q: What about the “CD3, CD4, CD8, B220 brain parenchymal staining” value ([7]; with adjuvant, not shown) of the same molecule?
A: The value was “no evidence for brain parenchymal staining”.

Q: And the “binding to amyloid plaques in AD brain” value [8]?
A: The value was “most efficacious in binding amyloid plaques in AD brain”.

Q: And the “Thioflavin T signal of peptide alone (amyloid self-formation)” value [9]?
A: Its value is “did not lead to development of increased Thioflavin T signal over time”.

Q: What about the “reduction in Aβ1–42 peptide level” value [10, 15] of the same molecule?
A: The value was “greater than 50%”.

Q: And the “reduction in Aβ1–42 peptide level” value ([10]; old, insoluble fraction, cortex (Fig 3D))?
A: Its value is 65–75%.

Q: What about the “reduction in Aβ1–42 peptide level” value ([10]; old, insoluble fraction, hippocampus (Fig 3E)) of the same molecule?
A: Its value is 65–75%.

Q: What about the “reduction in Aβ1–42 peptide level” value [10, 16] of the same molecule?
A: The value was “greater than 50%”.

Q: What about the “Aβ1–42 brain level, significance of reduction” value [10, 17] of the same molecule?
A: Its value is “significant reduction in both soluble and insoluble Aβ1–40 and Aβ1–42”.

Q: And the “inhibition of amyloid aggregation” value [11]?
A: The value was “over 60%”.

Q: And the “effect on high MW Aβ aggregate formation” value (Aβ1–42 peptide)?
A: Its value is “reduced formation of high molecular weight (MW) Aβ aggregates”.

Q: And the “size of trapped Aβ forms (trimers and tetramers)” value (Aβ1–42 peptide)?
A: The value was 12–16 kDa.

Q: What about the “binding to monovalent Aβ1–40 peptide” value [12] of the same molecule?
A: The value was “does not bind monovalent Aβ1–40 or Aβ1–42 peptide”.

Q: And the escape latency (APPswePSEN1(A246E) mice; old (12 to 18 mo), with adjuvant (Fig 4D))?
A: The escape latency was “no improvement”.

Q: And the probe test (APPswePSEN1(A246E) mice; old (12 to 18 mo), with adjuvant (Fig 4E))?
A: The probe test was “no improvement”.

Q: And the “probe test, time in platform quadrant” value (APPswePSEN1(A246E) mice; young (5 to 12 mo), with adjuvant (Fig 4B))?
A: Its value is “improved significantly compared to controls, spending almost the same amount of time in the appropriate quadrant as WT animals”.

Q: And the “Aβ1–40/42 immunostaining signal, % of control” value ([13]; cortex)?
A: Its value is 25±6%.

Q: What about the “Aβ1–40/42 immunostaining signal, % of control” value ([13]; hippocampus) of the same molecule?
A: The value was 14±3%.

Q: And the “Aβ1–40/42 staining signal” value ([13]; old, with adjuvant (S2C))?
A: Its value is “also reduced in old mice”.

Q: And the “Aβ amyloid (Aβ1–40/42) antibody titer” value (Aβ amyloid; old, with adjuvant, Mock 11±6µg/mL, did not reach statistical significance (Fig 2C))?
A: Its value is 23 ± 7 µg/mL.

Q: And the “Aβ amyloid antibody titer” value (Aβ amyloid; with adjuvant, Mock 5±2µg/mL)?
A: The value was 21 ± 7 µg/mL.

Q: What about the “Aβ amyloid antibody titer” value (Aβ amyloid; without adjuvant, Mock 1±1 µg/mL) of the same molecule?
A: The value was 5 ± 1 µg/mL.

Q: With DWGKGGRWRLWPGASGKTEA [SDPM2] as the molecule, how does the SDPM1-specific antibody titers (SDPM1 / SDPM2 peptide; any condition (Fig 2A)) read?
A: The SDPM1-specific antibody titers was “never showed SDPM1-specific antibody titers under any conditions”.

Q: What about the “antibody titers to SDPM1 and SDPM2” value (SDPM1 / SDPM2 peptide; without adjuvant) of the same molecule?
A: Its value is 2 to 15 µg/mL.

Q: And the GFAP staining signal [7]?
A: Its GFAP staining signal is “no significant changes”.

Q: What about the Iba1 staining signal [7] of the same molecule?
A: The Iba1 staining signal was “no significant changes”.

Q: What about the “effect on high MW Aβ aggregate formation” value (Aβ1–42 peptide) of the same molecule?
A: Its value is “had no effect on Aβ amyloid formation in vitro”.

Q: What about the “Aβ staining levels vs mock-immunized” value ([13]; S2C) of the same molecule?
A: The value was “not significantly reduced, though it trended downward compared to mock-immunized animals”.

Q: And the “Thioflavin T signal decrease” value [14]?
A: The value was “no significant decrease in Thioflavin T signal”.
